The source made the active and inactive calls. The rule behind the calls is not given here.
Columns and labels:
[1] = target: T1, Glycylpeptide N-tetradecanoyltransferase (Plasmodium falciparum (isolate 3D7), UniProt Q8ILW6); assay: Binding affinity to Plasmodium falciparum NMT using GSNKSKPKDASQRRR-NH2 as substrate after 10 to 20 mins by CPM fluorescence assay
T1 sequence (Q8ILW6 whole entry): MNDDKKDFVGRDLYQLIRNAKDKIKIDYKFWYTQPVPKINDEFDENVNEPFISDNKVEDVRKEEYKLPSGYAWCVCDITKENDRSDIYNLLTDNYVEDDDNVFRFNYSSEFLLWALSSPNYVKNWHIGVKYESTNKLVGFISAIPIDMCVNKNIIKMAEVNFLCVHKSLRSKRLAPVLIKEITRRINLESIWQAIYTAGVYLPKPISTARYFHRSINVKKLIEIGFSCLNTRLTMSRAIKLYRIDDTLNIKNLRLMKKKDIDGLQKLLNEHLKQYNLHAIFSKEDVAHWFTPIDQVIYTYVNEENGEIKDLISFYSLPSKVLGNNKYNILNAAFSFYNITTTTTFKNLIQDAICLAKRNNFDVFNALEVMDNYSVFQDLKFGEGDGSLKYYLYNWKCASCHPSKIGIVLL
How it was run: (§1)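 Ki derived from enzyme IC50 by the Cheng–Prusoff equation, which corrects for the differing Michaelis constants of each NMT. Each IC50 is the mean of two or more determinations.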

Plasmodium falciparum = assay: Antiplasmodium activity against Chloroquine-sensitive later trophozoite form of Plasmodium falciparum 3D7 assessed as parasite growth inhibition after 48 hrs by FACS flow cytometric analysis; assay type: functional, organism-based; conditions: 3D7, 48 h
[2] = Binding affinity to recombinant Plasmodium vivax NMT using GSNKSKPKDASQRRR-NH2 as substrate after 10 to 20 mins by CPM fluorescence assay; how it was run: as §1
[3] = target: T2, Glycylpeptide N-tetradecanoyltransferase 1 (Homo sapiens, UniProt P30419); assay: Binding affinity to human NMT1 after 10 to 20 mins by CPM fluorescence assay; how it was run: as §1
T2 sequence (P30419 whole entry): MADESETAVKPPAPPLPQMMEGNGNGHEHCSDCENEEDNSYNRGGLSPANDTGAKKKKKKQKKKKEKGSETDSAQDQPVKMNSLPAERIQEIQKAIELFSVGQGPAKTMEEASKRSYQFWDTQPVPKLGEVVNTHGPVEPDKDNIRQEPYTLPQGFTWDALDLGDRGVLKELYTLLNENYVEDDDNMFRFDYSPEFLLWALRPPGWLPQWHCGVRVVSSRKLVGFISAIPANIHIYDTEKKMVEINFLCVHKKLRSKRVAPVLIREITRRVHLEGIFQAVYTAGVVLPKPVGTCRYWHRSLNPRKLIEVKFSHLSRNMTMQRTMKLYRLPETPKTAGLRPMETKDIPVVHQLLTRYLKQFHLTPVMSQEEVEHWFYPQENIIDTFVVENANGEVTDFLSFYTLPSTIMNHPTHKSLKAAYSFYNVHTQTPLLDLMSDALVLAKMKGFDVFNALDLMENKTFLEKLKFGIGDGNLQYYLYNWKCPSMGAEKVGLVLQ

[4] = target: Glycylpeptide N-tetradecanoyltransferase 1 (Homo sapiens) (UniProt P30419); assay: Inhibition of human NMT1

Compound | Ki [1] [µM] | EC50 (Plasmodium falciparum) [µM] | Ki [2] [µM] | Ki [3] [µM] | inhibition activity call (active/not active) [4]
CCOC(=O)c1sc2ccccc2c1OC1CCNCC1 | 1.3 | 14.6 | 1.32 | > 100 | inactive
O=C(NCc1ccccc1)c1sc2ccccc2c1OC1CCNCC1 | 10.7 | 8.1 | 1.32 | 4.76 | Active
CCOC(=O)c1oc2cccc(OC3CCNCC3)c2c1C | 13.6 | – | 14.9 | > 100 | inactive
CCOC(=O)c1oc2ccccc2c1OC1CCNCC1 | 4.47 | 61.4 | 1.74 | > 100 | inactive
O=C(OCc1ccccc1)c1sc2ccccc2c1OC1CCNCC1 | 3.37 | 4.2 | 2.16 | 4.41 | Active
COc1cccc(COC(=O)c2sc3ccccc3c2OC2CCNCC2)c1 | 0.83 | 2 | – | – | Active
COc1cccc(CNC(=O)c2sc3ccccc3c2OC2CCNCC2)c1 | > 100 | – | 2.7 | > 100 | inactive
